Experimental data: ChEMBL document CHEMBL1811902, “Thermodynamic and biological evaluation of a thrombin binding aptamer modified with several unlocked nucleic acid (UNA) monomers and a 2'-C-piperazino-UNA monomer” (Bioorg Med Chem, 2011)

Legend:
Prothrombin = Prothrombin (Homo sapiens, UniProt P00734); assay: Binding affinity to thrombin at 37 degC by isothermal titration calorimetry
Method in brief: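 ITC at 37 °C. One 0.2 µL pre-injection, discarded, then 19 × 2 µL injections. Heat of dilution from aptamer-into-buffer injections subtracted.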

[1] = Thermodynamic stability in pH 7.0 buffer containing 100 mM Kcl, 10 mM sodium cacodylate; type: physicochemical
Method in brief: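 UV melting at 295 nm over 5–95 °C at 0.2 °C/min. Samples annealed 5 min at 80 °C, then slowly cooled. Nine strand concentrations spanning 10^-5–10^-6 M, set from absorbance above 80 °C. Heating and cooling profiles recorded. Thermodynamic parameters from non-linear fitting of melting curves with a unimolecular transition model.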

Plasma [2] = assay: Anticoagulant activity in human plasma assessed as time required for clot formation in presence of compound minus time required for clot formation in absence of compound at 0.33 mM at 37 degC; type: functional
Method in brief: (§1)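 Pooled citrate plasma from four healthy donors. Thrombin reagent pre-incubated with aptamer at 0.33 mM for 5 min, then mixed with an equal volume of plasma. Clotting time (thrombin time, seconds) read at 37 °C on an automated coagulation analyser. Antithrombin effect taken as the extra clotting time over a water-added reference.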

Plasma [3] = assay: Anticoagulant activity in human plasma assessed as time required for clot formation at 0.33 mM at 37 degC; type: functional; method in brief: as §1

SMILES | Kd (Prothrombin) | Tm [1] | Time (Plasma [2]) | Time (Plasma [3])
Cc1cn([C@H]2C[C@H](OP(N)(=O)OC[C@H]3O[C@@H](n4cnc5c(=O)[nH]c(N)nc54)C[C@@H]3OP(N)(=O)OC[C@H]3O[C@@H](n4cnc5c(=O)[nH]c(N)nc54)C[C@@H]3O)[C@@H](COP(N)(=O)O[C@H]3C[C@H](n4cc(C)c(=O)[nH]c4=O)O[C@@H]3COP(N)(=O)O[C@H]3C[C@H](n4cnc5c(=O)[nH]c(N)nc54)O[C@@H]3COP(N)(=O)O[C@H]3C[C@H](n4cnc5c(=O)[nH]c(N)nc54)O[C@@H]3COP(N)(=O)O[C@H]3C[C@H](n4cc(C)c(=O)[nH]c4=O)O[C@@H]3COP(N)(=O)O[C@H]3C[C@H](n4cnc5c(=O)[nH]c(N)nc54)O[C@@H]3COP(N)(=O)OC[C@@H](COP(N)(=O)O[C@H]3C[C@H](n4cnc5c(=O)[nH]c(N)nc54)O[C@@H]3COP(N)(=O)O[C@@H]3C[C@@H](COP(N)(=O)O[C@H]4C[C@H](n5cc(C)c(=O)[nH]c5=O)O[C@@H]4COP(N)(=O)O[C@H]4C[C@H](n5c(C)cc(=O)[nH]c5=O)O[C@@H]4COP(N)(=O)O[C@H]4C[C@H](n5cnc6c(=O)[nH]c(N)nc65)O[C@@H]4COP(N)(=O)O[C@H]4C[C@H](n5cnc6c(=O)[nH]c(N)nc65)O[C@@H]4COC(=O)CCCC[C@@H]4SC[C@@H]5NC(=O)N[C@@H]54)O[C@H]3n3cnc4c(=O)[nH]c(N)nc43)O[C@H](CN3CCNCC3)n3ccc(=O)[nH]c3=O)O2)c(=O)[nH]c1=O (some centres undefined) | 52.6 nM | 45.2 °C | 12.2 s | 31.2 s
Cc1cn([C@H]2C[C@H](OP(N)(=O)OC[C@@H]3C[C@@H](OP(N)(=O)OC[C@H]4O[C@@H](n5cnc6c(=O)[nH]c(N)nc65)C[C@@H]4OP(N)(=O)OC[C@H]4O[C@@H](n5ccc(=O)[nH]c5=O)[C@H](O)[C@@H]4OP(N)(=O)OC[C@H]4O[C@@H](n5cnc6c(=O)[nH]c(N)nc65)[C@H](O)[C@@H]4OP(N)(=O)OC[C@H]4O[C@@H](n5ccc(=O)[nH]c5=O)[C@H](O)[C@@H]4OP(N)(=O)OC[C@H]4O[C@@H](n5cnc6c(=O)[nH]c(N)nc65)C[C@@H]4OP(N)(=O)OC[C@H]4O[C@@H](n5cnc6c(=O)[nH]c(N)nc65)C[C@@H]4OP(N)(=O)OC[C@H]4O[C@@H](n5ccc(=O)[nH]c5=O)[C@H](O)[C@@H]4OP(N)(=O)OC[C@H]4O[C@@H](n5cc(C)c(=O)[nH]c5=O)C[C@@H]4OP(N)(=O)OC[C@H]4O[C@@H](n5cnc6c(=O)[nH]c(N)nc65)C[C@@H]4OP(N)(=O)OC[C@H]4O[C@@H](n5cnc6c(=O)[nH]c(N)nc65)C[C@@H]4O)[C@H](n4cnc5c(=O)[nH]c(N)nc54)O3)[C@@H](COP(N)(=O)O[C@H]3[C@@H](O)[C@H](n4ccc(=O)[nH]c4=O)O[C@@H]3COP(N)(=O)O[C@H]3C[C@H](n4cnc5c(=O)[nH]c(N)nc54)O[C@@H]3COP(N)(=O)O[C@H]3C[C@H](n4cnc5c(=O)[nH]c(N)nc54)O[C@@H]3COC(=O)CCCC[C@@H]3SC[C@@H]4NC(=O)N[C@@H]43)O2)c(=O)[nH]c1=O (some centres undefined) | – | 29.7 °C | 0 s | 19 s
Cc1cn([C@H]2C[C@H](OP(N)(=O)OC[C@@H]3C[C@@H](OP(N)(=O)OC[C@H]4O[C@@H](n5cnc6c(=O)[nH]c(N)nc65)C[C@@H]4OP(N)(=O)OC[C@H]4O[C@@H](n5ccc(=O)[nH]c5=O)[C@H](O)[C@@H]4OP(N)(=O)OC[C@H]4O[C@@H](n5cnc6c(=O)[nH]c(N)nc65)C[C@@H]4OP(N)(=O)OC[C@H]4O[C@@H](n5cc(C)c(=O)[nH]c5=O)C[C@@H]4OP(N)(=O)OC[C@H]4O[C@@H](n5cnc6c(=O)[nH]c(N)nc65)C[C@@H]4OP(N)(=O)OC[C@H]4O[C@@H](n5cnc6c(=O)[nH]c(N)nc65)C[C@@H]4OP(N)(=O)OC[C@H]4O[C@@H](n5cc(C)c(=O)[nH]c5=O)C[C@@H]4OP(N)(=O)OC[C@H]4O[C@@H](n5cc(C)c(=O)[nH]c5=O)C[C@@H]4OP(N)(=O)OC[C@H]4O[C@@H](n5cnc6c(=O)[nH]c(N)nc65)C[C@@H]4OP(N)(=O)OC[C@H]4O[C@@H](n5cnc6c(=O)[nH]c(N)nc65)C[C@@H]4O)[C@H](n4cnc5c(=O)[nH]c(N)nc54)O3)[C@@H](COP(N)(=O)O[C@H]3C[C@H](n4cc(C)c(=O)[nH]c4=O)O[C@@H]3COP(N)(=O)O[C@H]3C[C@H](n4cnc5c(=O)[nH]c(N)nc54)O[C@@H]3COP(N)(=O)O[C@H]3C[C@H](n4cnc5c(=O)[nH]c(N)nc54)O[C@@H]3CO)O2)c(=O)[nH]c1=O (some centres undefined) | 37 nM | – | – | –

Further lines, with some results ahead:

Kd (Prothrombin) | Tm [1] | SMILES | Time (Plasma [2]) | Time (Plasma [3])
– | 47.4 °C | Cc1cn([C@H]2C[C@H](OP(N)(=O)OC[C@@H]3C[C@@H](OP(N)(=O)OC[C@H]4O[C@@H](n5cnc6c(=O)[nH]c(N)nc65)C[C@@H]4OP(N)(=O)OC[C@H]4O[C@@H](n5cc(C)c(=O)[nH]c5=O)C[C@@H]4OP(N)(=O)OC[C@H]4O[C@@H](n5cnc6c(=O)[nH]c(N)nc65)C[C@@H]4OP(N)(=O)OC[C@H]4O[C@@H](n5cc(C)c(=O)[nH]c5=O)C[C@@H]4OP(N)(=O)OC[C@H]4O[C@@H](n5cnc6c(=O)[nH]c(N)nc65)C[C@@H]4OP(N)(=O)OC[C@H]4O[C@@H](n5cnc6c(=O)[nH]c(N)nc65)C[C@@H]4OP(N)(=O)OC[C@H](COP(N)(=O)OC[C@H]4O[C@@H](n5cc(C)c(=O)[nH]c5=O)C[C@@H]4OP(N)(=O)OC[C@H]4O[C@@H](n5cnc6c(=O)[nH]c(N)nc65)C[C@@H]4OP(N)(=O)OC[C@H]4O[C@@H](n5cnc6c(=O)[nH]c(N)nc65)C[C@@H]4O)O[C@H](CO)n4ccc(=O)[nH]c4=O)[C@H](n4cnc5c(=O)[nH]c(N)nc54)O3)[C@@H](COP(N)(=O)OC[C@@H](COP(N)(=O)O[C@H]3C[C@H](n4cnc5c(=O)[nH]c(N)nc54)O[C@@H]3COP(N)(=O)O[C@H]3C[C@H](n4cnc5c(=O)[nH]c(N)nc54)O[C@@H]3COC(=O)CCCC[C@@H]3SC[C@@H]4NC(=O)N[C@@H]43)O[C@H](CO)n3ccc(=O)[nH]c3=O)O2)c(=O)[nH]c1=O (some centres undefined) | 0.4 s | 19.4 s
– | 51 °C | Cc1cn([C@H]2C[C@H](OP(N)(=O)OC[C@@H]3C[C@@H](OP(N)(=O)OC[C@H]4O[C@@H](n5cnc6c(=O)[nH]c(N)nc65)C[C@@H]4OP(N)(=O)OC[C@H](COP(N)(=O)OC[C@H]4O[C@@H](n5cnc6c(=O)[nH]c(N)nc65)C[C@@H]4OP(N)(=O)OC[C@H]4O[C@@H](n5cc(C)c(=O)[nH]c5=O)C[C@@H]4OP(N)(=O)OC[C@H]4O[C@@H](n5cnc6c(=O)[nH]c(N)nc65)C[C@@H]4OP(N)(=O)OC[C@H]4O[C@@H](n5cnc6c(=O)[nH]c(N)nc65)C[C@@H]4OP(N)(=O)OC[C@H](COP(N)(=O)OC[C@H]4O[C@@H](n5cc(C)c(=O)[nH]c5=O)C[C@@H]4OP(N)(=O)OC[C@H]4O[C@@H](n5cnc6c(=O)[nH]c(N)nc65)C[C@@H]4OP(N)(=O)OC[C@H]4O[C@@H](n5cnc6c(=O)[nH]c(N)nc65)C[C@@H]4O)O[C@H](CO)n4ccc(=O)[nH]c4=O)O[C@H](CO)n4ccc(=O)[nH]c4=O)[C@H](n4cnc5c(=O)[nH]c(N)nc54)O3)[C@@H](COP(N)(=O)OC[C@@H](COP(N)(=O)O[C@H]3C[C@H](n4cnc5c(=O)[nH]c(N)nc54)O[C@@H]3COP(N)(=O)O[C@H]3C[C@H](n4cnc5c(=O)[nH]c(N)nc54)O[C@@H]3COC(=O)CCCC[C@@H]3SC[C@@H]4NC(=O)N[C@@H]43)O[C@H](CO)n3ccc(=O)[nH]c3=O)O2)c(=O)[nH]c1=O (some centres undefined) | 0.5 s | 19.5 s
